These results are taken from publication PMC4527612 (Journal of inorganic biochemistry, 2014).

Data set [1] concerns HeLa (cervix carcinoma). The data set can be described thus: Dark cytotoxicity, Trypan blue exclusion test. The data set is classed as cell-based, human. The following applies: read-out: IC50 (μM) ± S.E.M. HeLa, 48 h incubation. In outline: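 HeLa cells were grown in DMEM with 10% FBS, 2 mM L-glutamine and penicillin/streptomycin at 37 °C. They were seeded at 0.5 × 10^6/mL in glass vials, given 24 h, then exposed for 48 h in the dark to test compound in distilled water at various concentrations. Cells were trypsinised, stained 5–15 min with 0.4% Trypan blue and counted by hemocytometer. […] IC50 was derived from at least three experiments, mean ± S.E.M.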

For data set [2], the system named is KCL-22 (chronic myeloid leukemia in blast crisis). To be noted: read-out: IC50 (μM) ± S.E.M. KCL-22, dark; cited from earlier work.
Data set [3] shares this test system. The data set can be described thus: Dark cytotoxicity, Trypan blue exclusion test. Type of data set: cell-based, human.
Data set [4] has as its system human normal leukocytes (HNL). The data set can be described thus: Cytotoxicity on normal cells, trypan blue exclusion assay. The data set is classed as cell-based.
The subject of data set [5] is KCL-22 cell line. The data set can be described thus: Comet assay. Type of data set: cell-based, human. The following applies: for % DNA in tail, Mean ± S.E.M. / % DNA in tail, Median / L/H, Mean ± S.E.M. / L/H, Median / OTM, Mean ± S.E.M. / OTM, Median: KCL-22. The gist of the method:
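KCL-22 cells were treated 24 h after seeding for 2 h at three concentrations of test compound, with untreated cells as control. Cells were embedded in 0.5% low-melting agarose on slides precoated with 1% agarose and lysed 1 h at 4 °C (2.5 M NaCl, 100 mM EDTA, 10 mM Tris, 1% Triton X-100, pH 10). DNA was unwound 40 min (300 mM NaOH, 1 mM EDTA, pH >13), then electrophoresed at 4 °C for 25 min at 25 V, 300 mA. Slides were neutralised with 0.4 M Tris pH 7.5, stained with 20 μg/mL ethidium bromide, and ≥150 cells scored (50 per triplicate slide). Analysis was by Mann–Whitney test.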

Data set [6] has as its system KCL-22 cell line. The data set can be described thus: Flow cytometric cell cycle analysis. The data set is classed as cell-based, human. The gist of the method:
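KCL-22 cells were exposed 24 h after seeding to three concentrations of test compound for 48 h. About 10^6 cells were fixed by dropwise addition of cold 70% ethanol on vortex, held overnight at 4 °C, and stored at −20 °C for up to a week. Cells were then washed twice in PBS and stained 30 min with 0.1 mg/mL RNase and 0.05 mg/mL propidium iodide. DNA content was read by flow cytometry, with doublets excluded by FSC/SSC. Phases were fitted with the Dean–Jett–Fox model.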

A short description of data set [7]: Lipophilicity by thin-layer chromatographic retention factor Rf. Type of data set: physicochemical. To be noted: silica, 1:1:8 KNO3-saturated H2O:H2O:CH3CN.
Data set [8] relates to HeLa, HEP-3B, LN-308, MCF-7 and KCL-22 human cancer cell lines. The data set can be described thus: Dose-dependent cytotoxicity curves in five cancer cell lines. The data set is classed as cell-based. The following applies: Fig. 3.
The subject of data set [9] is HeLa cell line. The data set can be described thus: Cytokinesis block micronucleus.
Data set [10] has as its system KCL-22 cells. The data set can be described thus: Photo-induced cytotoxicity, vital dye exclusion test. The data set is classed as cell-based, human. In outline:
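After 24 h in glass vials, KCL-22 cells were preincubated 30 min with free-base porphyrin (distilled water) at various concentrations. They were then irradiated 25 min with a tungsten lamp (30 mW/cm2, 28,000 lx) through a 600–900 nm glass filter and incubated a further 48 h. Viable cells were counted by vital dye exclusion. Controls were dark-kept treated cultures and illuminated untreated cultures; Chlorin e6 was the positive control. IC50 came from dose–response curves, mean ± S.E.M.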

Data set [11] deals with KCL-22 cells. The data set can be described thus: Dark toxicity of photosensitizers, vital dye exclusion test. The data set is classed as cell-based, human. To be noted: for IC50: read-out: IC50 (μM) ± S.E.M. Under dark. The gist of the method: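 KCL-22 cells were grown in RPMI-1640 with 10% FBS, 2 mM L-glutamine and penicillin/streptomycin at 37 °C, then seeded in glass vials for 24 h. Free-base porphyrin in distilled water was added at various concentrations, and cells were kept in the dark without illumination for 48 h. Viable cells were counted by vital dye exclusion, with viability as % of intact control. IC50 came from dose–response curves, mean ± S.E.M. of at least three experiments.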

For data set [12], the system named is KCL-22 cells. To be noted: read-out: IC50 (μM) ± S.E.M. Photo-induced; KCL-22, illumination; cited from earlier work.
For data set [13], the system named is KCL-22 cells. To be noted: read-out: IC50 (μM) ± S.E.M. Under dark; KCL-22, dark; cited from earlier work.

Where two headings read alike, the source gives them in different places. Marks after values point to notes of the source that are not given here.

The term IC50 denotes the point on the concentration scale where inhibition reaches its midpoint. With “5,10,15,20-tetra(4′-N-allylpyridyl)porphinato Ag(II) tetranitrate [AgTAll4PyP]”, the IC50 was 26 ± 2.4 µM in data set [1] and 2.5 ± 1.1 µM in data set [2].

Regarding `C=CC[n+]1ccc(-c2c3nc(c(-c4cc[n+](CC=C)cc4)c4ccc([n-]4)c(-c4ccc(OCCCCCCCCCCCCCCCC)c(OC)c4)c4nc(c(-c5cc[n+](CC=C)cc5)c5ccc2[n-]5)C=C4)C=C3)cc1.O=[N+]([O-])[O-].O=[N+]([O-])[O-].O=[N+]([O-])[O-].[Ag+2]` [AgTriAll4PyMVanC16P, 5-Mono(3′-methoxy-4′-hexadecyloxyphenyl)-10,15,20-tri(4′-N-allylpyridyl) porphinato Ag(II) trinitrate], the “fold enhancement of cytotoxicity on metallation of H2TriAll4PyMVanC16P” value in data set [3] (KCL-22, dark) is 5 fold. Also, the “toxicity on normal cells (HNL) as compared to cisplatin” value in [4] (HNL, trypan blue exclusion) was “significantly less toxic”. Also, the “toxicity towards cancer (KCL-22) versus normal (HNL) cells” value in [4] (although not significant) was “higher towards cancer versus normal cells”. In addition, the “% DNA in tail, Mean ± S.E.M.” value in data set [5] (concentration IC50, 2 h) was 9.36 ± 0.68%; in data set [5] (concentration IC50/5, 2 h) it was 3.10 ± 0.20%; in data set [5] (concentration IC50/20, 2 h), 1.74 ± 0.14%. For the same compound, the “% DNA in tail, Median” value was 7.14 ^* % in data set [5] (concentration IC50, 2 h); 3.11 ^* % in data set [5] (concentration IC50/5, 2 h); 1.74% in data set [5] (concentration IC50/20, 2 h). The “L/H, Mean ± S.E.M.” value in data set [5] (concentration IC50, 2 h) was 1.34 ± 0.01; in data set [5] (concentration IC50/5, 2 h), 1.12 ± 0.01; in data set [5] (concentration IC50/20, 2 h) it was 1.08 ± 0.00. Moreover, the “L/H, Median” value is listed as 1.32 ^* in data set [5] (concentration IC50, 2 h); 1.12 ^* in data set [5] (concentration IC50/5, 2 h); 1.07 in [5] (concentration IC50/20, 2 h). Besides, the “OTM, Mean ± S.E.M.” value in data set [5] (concentration IC50, 2 h) turned out to be 5.63 ± 0.42; in [5] (concentration IC50/5, 2 h) it was 1.42 ± 0.08; in data set [5] (concentration IC50/20, 2 h), 0.93 ± 0.06. Further, the “OTM, Median” value is given as 4.12 ^* in data set [5] (concentration IC50, 2 h); 1.14 ^* in data set [5] (concentration IC50/5, 2 h); 0.58 in data set [5] (concentration IC50/20, 2 h). For the same compound, the “DNA damage (Comet assay)” value in [5] (concentrations IC50/5 and IC50, KCL-22, 2 h after application) was “induce the breakage of DNA molecule”; in [5] (low (IC50/20) concentration, KCL-22, 2 h), “no effect”. Also, in data set [6] (KCL-22, 48 h), the “number of cells in G2 phase” value is given as “not changed”. Further, in data set [6] (KCL-22, IC50/2, IC50, IC60, 48 h), the S-phase cell number result is “significantly increased”. In addition, the “cells in G1 phase” value in data set [6] (KCL-22, IC50 or IC60 concentration, 48 h) was “statistically significant reduction”. Moreover, in data set [7], the “lipophilicity, TLC retention factor Rf, compared to tetracationic analog” value is reported as “gained significantly in lipophilicity”. For the same compound, the “concentration at which toxicity starts” value in data set [8] is ~ 1 μM. Moreover, the “MN (micronucleus) formation in binucleate cells” value in [9] (all concentrations applied, from IC50/5 to IC60, HeLa) is “did not induce MN formation”. Moreover, the “CBPI (cytokinesis block proliferation index)” value in data set [9] (concentration IC50, HeLa) was 1.33 ± 0.002; in [9] (concentration IC50/2, HeLa, listed as Ag porphyrin) it was 1.37 ± 0.004; in data set [9] (concentration IC50/2, HeLa, listed as Amphiphilic Ag porphyrin) it was “no effect”; in data set [9] (concentration IC50/5, HeLa, listed as Ag porphyrin), 1.42 ± 0.034; in data set [9] (concentration IC50/5, HeLa, listed as Amphiphilic Ag porphyrin) it was “no effect”; in data set [9] (concentration IC60, HeLa), 1.20 ± 0.002. Besides, the “CBPI, % of negative control” value is 91% in data set [9] (concentration IC50, HeLa); 94% in [9] (concentration IC50/2, HeLa); 97% in data set [9] (concentration IC50/5, HeLa); 82% in data set [9] (concentration IC60, HeLa).

With `C=Cc1c(C)c2cc3nc(c(CC(=O)O)c4[nH]c(cc5nc(cc1[nH]2)C(C)=C5CC)c(C)c4C(=O)O)[C@@H](CCC(=O)O)[C@@H]3C` [Chlorin e6, reference compound], the IC50 is 4 ± 0.2 µM in [10] (Homo sapiens, KCL-22, read-out: IC50 (μM) ± S.E.M. Photo-induced) and over 50 µM in data set [11] (Homo sapiens, KCL-22, 48 h).

For the compound `N.N.[Cl][Pt][Cl]` [Cisplatin, cisplatin, reference compound], the “concentration at which toxicity starts” value in [8] is on record as ~ 0.2 μM.

On to `C=CC[n+]1ccc(-c2c3nc(c(-c4cc[n+](CC=C)cc4)c4ccc([nH]4)c(-c4cc[n+](CC=C)cc4)c4nc(c(-c5cc[n+](CC=C)cc5)c5ccc2[nH]5)C=C4)C=C3)cc1` [H2TAll4PyP, 5,10,15,20-tetra(4′-N-allylpyridyl)porphyrin tetrabromide], for which the IC50 in [12] was 50 µM; in data set [13] it was over 1600 µM.

Regarding `C=CC[n+]1ccc(-c2c3nc(c(-c4cc[n+](CC=C)cc4)c4ccc([nH]4)c(-c4ccc(OCCCCCCCCCCCCCCCC)c(OC)c4)c4nc(c(-c5cc[n+](CC=C)cc5)c5ccc2[nH]5)C=C4)C=C3)cc1.[Br-].[Br-].[Br-]` [H2TriAll4PyMVanC16P, 5-Mono(3′-methoxy-4′-hexadecyloxyphenyl)-10,15,20-tri(4′-N-allylpyridyl) porphine tribromide], the “fold by which IC50 upon illumination is lower than IC50 under the dark” value in data set [10] (KCL-22) is given as “more than 35 fold”. Also, the “fold more phototoxic than Chlorin e6” value in data set [10] (KCL-22, illumination) is listed as 5 fold. In addition, the “fold increase in cytotoxicity over tetracationic analog H2TAll4PyP” value in data set [11] (KCL-22, dark) is reported as “more than 60 fold”. Besides, the IC50 in [11] (KCL-22, dark, 48 h) was 25 ± 2 µM. The “lipophilicity, TLC retention factor Rf, compared to tetracationic analog” value in [7] is “gained dramatically in lipophilicity”.

Regarding `O=[N+]([O-])[O-].[Ag+]` [Silver nitrate], in data set [3] (at up to 20 μM concentration, data not shown), the “toxicity on KCL-22 cell line” value is recorded as “no toxicity”.
